Source: PMC2952073 (Bioorganic & medicinal chemistry, 2010)
Each block holds one compound with its values, some of them ahead of it.

Legend:
[1] = tested on: Gli1-mediated transcription (human full-length Gli1); test: Gli-Luc reporter assay in C3H10T1/2 cells transfected with Gli1; format: cell-based; settings: for inhibition of Gli1-mediated transcription (Gli-Luc), relative potency in words: Gli1-transfected C3H10T1/2 cells, 10 µM or 20 µM, 24 h
[2] = tested on: Histone deacetylase (HDAC); test: HDAC inhibition; format: biochemical; settings: up to 40 µM; data not shown
[3] = Microsomal stability assay; format: in vitro ADME; settings: CD-1 female mouse liver microsomes, 37°C
medulloblastoma [4] = settings: mouse model in which SuFu is inactivated; cited from earlier work
[5] = tested on: endogenous Gli in Rh30 cells; test: Gli-mediated transcription reporter assay in Rh30 cells; format: cell-based
Method in brief: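 Rh30 cells seeded at 3×10^5 per dish in RPMI-1640 with 10% FBS (37 °C, 5% CO2); after 24 h (~70% confluence) transfected with GliLuc-BS (500 ng/mL) and pRL-CMV (2.5 ng/mL) using Fugene6. Replated into 96-well plates 6 h post-transfection; 18 h later exposed to test compound or DMSO for 24 h. Lysed cells read by dual luciferase as firefly/Renilla ratio.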

bone development = settings: young mice; cited from earlier work
medulloblastoma [6] = settings: mouse model in which Ptch1 is inactivated; cited from earlier work
[7] = tested on: Hh signal-mediated alkaline phosphatase; test: Hh signal-mediated alkaline phosphatase induction in C3H10T1/2 cells; format: cell-based, mouse; settings: osteoblastic differentiation marker
[8] = tested on: Gli1-target genes in Rh30 cells; test: Real-time RT-PCR of Gli1-target genes in Rh30 cells; format: cell-based; settings: 24 h after addition

SMILES: CCCN(C(=O)C(C)c1cccc(C(=O)c2ccccc2)c1)c1cccc2[nH]ccc12 (stereo not shown) [compound 43, 2-(3-Benzoylphenyl)-N-(1H-indol-4-yl)-N-propylpropanamide]
inhibition of Gli1-mediated transcription (Gli-Luc), relative potency in words [1]: equipotent to 33

HDAC inhibition [2]: do not inhibit
time to complete consumption in mouse liver microsomes [3]: less than 1 h
SMILES: CCCN(CCc1ccc(O)cc1)C(=O)C(C)c1cccc(C(=O)c2ccccc2)c1 (stereo not shown) [compound 6]

SMILES: CCCC(C)(C(=O)Nc1ccc2cc[nH]c2c1)c1cccc(C(=O)c2ccccc2)c1 (stereo not shown) [compound 40, 2-(3-Benzoylphenyl)-N-(1H-indol-6-yl)-2-methylpentanamide]
inhibition of Gli1-mediated transcription (Gli-Luc), relative potency in words [1]: did not increase potency

SMILES: CC(CNC(=O)Cc1ccc2[nH]ccc2c1)c1cccc(C(=O)c2ccccc2)c1 (stereo not shown) [compound 25, N-(2-(3-Benzoylphenyl)propyl)-2-(1H-indol-5-yl)acetamide]
inhibition of Gli1-mediated transcription (Gli-Luc), relative potency in words [1]: only weak activity

SMILES: COc1cc(OC)cc(C(=O)Nc2ccc(Cl)c(-c3nc4ccc(N(C)C)cc4[nH]3)c2)c1 [HhAntag]
efficacy (medulloblastoma [4]): not to be effective
Gli-Luc inhibition in Rh30 cells, in words ([5]; concentration as high as 40 µM): almost no Gli-Luc inhibition
effect on bone development (bone development): permanent defects in bone development
effect on medulloblastoma (medulloblastoma [6]): eliminate medulloblastoma

HDAC inhibition [2]: do not inhibit
time to complete consumption in mouse liver microsomes [3]: less than 1 h
SMILES: CC(C(=O)NCCc1ccc(O)cc1)c1cccc(C(=O)c2ccccc2)c1 (stereo not shown) [compound 5]

HDAC inhibition [2]: do not inhibit
SMILES: CCCN(C(=O)C(C)c1cccc(C(=O)c2ccccc2)c1)c1ccc2[nH]ccc2c1 (stereo not shown) [compound 42, 2-(3-Benzoylphenyl)-N-(1H-indol-5-yl)-N-propylpropanamide]
Gli-Luc inhibition in Rh30 cells, in words ([5]; 10 µM or 20 µM, 24 h): inhibition with similar or slightly weaker potency
inhibitory effect in inducing Hh signal-mediated alkaline phosphatase [7]: much smaller than that of HhAntag

SMILES: CC(CNC(=O)c1cc2ccccc2[nH]1)c1cccc(C(=O)c2ccccc2)c1 (stereo not shown) [compound 28, N-(2-(3-Benzoylphenyl)propyl)-1H-indole-2-carboxamide]
inhibition of Gli1-mediated transcription (Gli-Luc), relative potency in words [1]: equipotent inhibitors

SMILES: CCCn1ccc2ccc(NC(=O)C(C)c3cccc(C(=O)c4ccccc4)c3)cc21 (stereo not shown) [compound 41, 2-(3-Benzoylphenyl)-N-(1-propyl-1H-indol-6-yl)propanamide]
inhibition of Gli1-mediated transcription (Gli-Luc), relative potency in words [1]: did not increase potency

SMILES: CC(CNC(=O)c1cccc2[nH]ccc12)c1cccc(C(=O)c2ccccc2)c1 (stereo not shown) [compound 30, N-(2-(3-Benzoylphenyl)propyl)-1H-indole-4-carboxamide]
inhibition of Gli1-mediated transcription (Gli-Luc), relative potency in words [1]: decreased the potency

SMILES: CC(CNC(=O)c1c[nH]c2ccccc12)c1cccc(C(=O)c2ccccc2)c1 (stereo not shown) [compound 29, N-(2-(3-Benzoylphenyl)propyl)-1H-indole-3-carboxamide]
inhibition of Gli1-mediated transcription (Gli-Luc), relative potency in words [1]: equipotent inhibitors

stability in mouse liver microsomes, in words [3]: much more stable than 5 and 6
SMILES: CC(C(=O)Nc1ccc2cc[nH]c2c1)c1cccc(C(=O)c2ccccc2)c1 (stereo not shown) [compound 23, 2-(3-Benzoylphenyl)-N-(1H-indol-6-yl)propanamide]
inhibition of Gli1-mediated transcription (Gli-Luc), relative potency in words [1]: best among the tested analogs
Gli-Luc inhibition in Rh30 cells, in words ([5]; 10 µM or 20 µM, 24 h): inhibition with similar or slightly weaker potency
inhibitory effect in inducing Hh signal-mediated alkaline phosphatase [7]: much smaller than that of HhAntag

SMILES: CC(CNC(=O)c1cccc2cc[nH]c12)c1cccc(C(=O)c2ccccc2)c1 (stereo not shown) [compound 31, N-(2-(3-Benzoylphenyl)propyl)-1H-indole-7-carboxamide]
inhibition of Gli1-mediated transcription (Gli-Luc), relative potency in words [1]: decreased the potency

SMILES: CC(C(=O)N(C)c1ccc2cc[nH]c2c1)c1cccc(C(=O)c2ccccc2)c1 (stereo not shown) [compound 32, 2-(3-Benzoylphenyl)-N-(1H-indol-6-yl)-N-methylpropanamide]
inhibition of Gli1-mediated transcription (Gli-Luc), relative potency in words [1]: Little improvement

SMILES: CCCN(Cc1ccc2[nH]ccc2c1)C(=O)C(C)c1cccc(C(=O)c2ccccc2)c1 (stereo not shown) [compound 44, N-((1H-Indol-5-yl)methyl)-2-(3-benzoylphenyl)-N-propylpropanamide]
inhibition of Gli1-mediated transcription (Gli-Luc), relative potency in words [1]: weaker potency than 42

SMILES: CC(C(=O)Nc1ccc2[nH]ccc2c1)c1cccc(C(=O)c2ccccc2)c1 (stereo not shown) [compound 22, 2-(3-Benzoylphenyl)-N-(1H-indol-5-yl)propanamide]
inhibition of Gli1-mediated transcription (Gli-Luc), relative potency in words [1]: higher activity than 20

IC50 ([1]; Homo sapiens, C3H 10T1/2, 24 h, read-out: IC50, Gli-Luc signal in Gli1-transfected C3H10T1/2 cells): ~20 µM
SMILES: CN(C)c1ccccc1CN1CCCN(Cc2ccccc2N(C)C)C1c1ccncc1 [GANT61, reference compound]

SMILES: CC(C(=O)NCCc1ccc2[nH]ccc2c1)c1cccc(C(=O)c2ccccc2)c1 (stereo not shown) [compound 20, N-(2-(1H-Indol-5-yl)ethyl)-2-(3-benzoylphenyl)propanamide]
inhibition of Gli1-mediated transcription (Gli-Luc), relative potency in words [1]: much weaker activity than 5

SMILES: CC(C(=O)NCc1ccc2[nH]ccc2c1)c1cccc(C(=O)c2ccccc2)c1 (stereo not shown) [compound 21, N-((1H-Indol-5-yl)methyl)-2-(3-benzoylphenyl)propanamide]
inhibition of Gli1-mediated transcription (Gli-Luc), relative potency in words [1]: higher activity than 20

HDAC inhibition [2]: do not inhibit
stability in mouse liver microsomes, in words [3]: much more stable than 5 and 6
SMILES: CCCN(C(=O)C(C)c1cccc(C(=O)c2ccccc2)c1)c1ccc2cc[nH]c2c1 (stereo not shown) [compound 33, 2-(3-Benzoylphenyl)-N-(1H-indol-6-yl)-N-propylpropanamide]
Gli-Luc inhibition in Rh30 cells, in words ([5]; 10 µM or 20 µM, 24 h): inhibition with similar or slightly weaker potency
expression of Gli1-target genes in Rh30 cells (RT-PCR) [8]: inhibits expression of Gli1-target genes
inhibitory effect in inducing Hh signal-mediated alkaline phosphatase [7]: much smaller than that of HhAntag
